HIV Env fusion: inhibitors of HIV-1 Env-driven cell-cell fusion, primary screen, HeLa-JRFL effector, CEM21 target cells, luciferase; 360,000 tested, 1.1% active; inhibition, % at 12.3 µM;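 active = mean replicate inhibition score of at least 50 and every replicate individually at or above 50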;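 note: 0% = plate neutral controls and 100% = maraviroc near 300 nM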
PAX8 inh HTS: inhibitors of PAX8-driven TPO luciferase reporter, primary screen, RMG-I cells, single concentration. SteadyGlo, 24 h. 360,000 tested, 1.2% active. inhibition, % at 12.6 µM. AID 652154, 2013;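 active = mean replicate inhibition at least 60% with every replicate also reaching 60%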;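 note: luciferase light reporting Pax8 driven TPO promoter activity; plate controls were median of neutral control wells for no effect and mitoxantrone controls for full effect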
EWS-Fli inh: EWS/Fli-driven NR0B1 reporter inhibitors, primary screen, A673 cells, NR0B1 luciferase, luminescence, MLPCN library; viability-normalised; inhibition, % at 12.6 µM; 350,000 tested, 0.67% active;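 active = mean inhibition of at least 50% after viability correction, with every replicate also passing that limit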;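 note: firefly luciferase signal divided by Alamar Blue viability fluorescence both relative to DMSO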
FGF22 binding: binders of human FGF22 protein, primary screen, FGF22 synaptogenesis inhibitor project, biophysical, thermal shift, single point; AID 651658, 2012; recombinant FGF22 thermal shift, SYPRO orange fluorescence; percent of sucrose octasulfate shift, DMSO zero; activity (Tm shift, normalised), % at 9.99 µM; Fibroblast growth factor 22 (Homo sapiens), Q9HCT0; 340,000 tested, 1.5% active;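 active = mean Tm shift, scaled 0 neutral to 100 positive control, at about 1.3% or above, every replicate too, limit read from the data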
Target sequence (Q9HCT0 whole entry, looked up): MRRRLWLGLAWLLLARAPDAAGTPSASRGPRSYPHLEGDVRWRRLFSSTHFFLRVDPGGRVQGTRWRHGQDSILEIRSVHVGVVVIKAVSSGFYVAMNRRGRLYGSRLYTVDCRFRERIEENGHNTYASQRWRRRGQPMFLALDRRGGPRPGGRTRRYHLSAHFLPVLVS
PGC1a acetyl inh: inhibitors of PGC1a acetylation signal, primary screen, cell-based, U2OS, AlphaScreen, inhibitor mode | 350,000 tested, 0.17% active | AlphaScreen anti-acetyl-lysine; with virally co-expressed GCN5 acetyltransferase | inhibition, % at 15.6 µM;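 active = every replicate shows inhibition of at least 40%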;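 note: 0% = neutral control wells and 100% = positive control wells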
FN deposition inh: inhibitors of fibronectin matrix deposition, primary screen, AH1F cells, Alexa488-fibronectin fluorescence, plate reader | 350,000 tested, 0.086% active | AH1F fibroblasts, overnight | inhibition, % at 12.6 µM;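 active = mean inhibition across replicates of 30% or more, regardless of how many single replicates reach that level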;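 note: positive control wells lacked labelled fibronectin entirely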
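Assay system: AH1F fibroblast monolayer, labelled fibronectin deposition. Amount: 10000 cells per well. Also added: labelled fibronectin 24 nM. Compound: single-point pinned compound. Incubation: cell attachment 1 h, compound and FN exposure overnight. Detection: fluorescence after three HBSS washes, excitation 485 nm, emission 525 nm. Read-out: inhibition of fibronectin deposition signal.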
Starred values were filed as active, the others as inactive; ? = inconclusive; · = no result shown; [ ] = remark or other dose. A selection: hits, their analogues and other compounds. The true share with any hit is near 3.1%.

SMILES	HIV Env fusion	PAX8 inh HTS	EWS-Fli inh	FGF22 binding	PGC1a acetyl inh	FN deposition inh
C[C@@H]1CN([C@H](C)CO)C(=O)c2cc(NS(=O)(=O)c3cccs3)ccc2O[C@@H](C)CCCCO[C@@H]1CN(C)CC1CCCCC1	1[16.7 µM]	7	5	0	1	·
Cc1ccc2[nH]c3c(c2c1)CN(C(=O)CN1c2ccc(F)cc2CCC1C)CC3 (stereo unspecified)	60*	·	·	·	·	4
CCc1n[nH]c(=S)n1/N=C/c1cccc2ccccc12	?	-4	1	0	-1	-3
O=C1[C@H](Cc2ccccc2)NCC=CC[C@H](c2ccc(Cl)cc2)N1Cc1ccc(Cl)cc1	110*	13	17	0	1	-5
CC(C)N1C(=O)CCN(C=O)c2ccccc21	?	-5	-11	43*	·	4
COc1ccc(S(=O)(=O)N(C)C[C@@H]2Oc3ccc(NS(=O)(=O)c4ccc(C)cc4)cc3CC(=O)N([C@H](C)CO)C[C@@H]2C)cc1	28[16.7 µM]	-15	11	0	-3	·
COCC(=O)Nc1ncc(S(=O)(=O)c2ccc([N+](=O)[O-])cc2)s1	4	5	5	0	-4	6
Cc1ccc(S(=O)(=O)Nc2ccc3c(c2)C(=O)N([C@H](C)CO)C[C@H](C)[C@@H](CN(C)C(=O)Nc2cccc4ccccc24)OCCCC[C@H](C)O3)cc1	45[16.7 µM]	15	12	0	-26	-3
CCN1CCc2c(sc(NC(=O)c3ccc(C(=O)c4ccccc4)cc3)c2C(N)=O)C1	-44	-5	6	0	4	-1
COCCCNC(=O)c1cccc2c(-c3ccc(OC)cc3C)coc12	·	16	13	0	-22	6
O=C(COC(=O)c1cccnc1Cl)NCc1cccs1	-10	1	-3	43*	-17	6
CC(C)(C)c1ccc(NC(=O)Nc2ccc(F)cc2)cc1	-87	-110	-126	43*	13	-5
Cn1c(-c2ccccc2F)cc2onc(-c3ccccc3)c2c1=O	-393	-89	-103	0	·	-14
COc1ccc(NC(=O)Nc2ccc3c(c2)C(=O)N([C@H](C)CO)C[C@H](C)[C@H](CN(C)S(=O)(=O)c2ccc(F)cc2)O3)cc1	69*[16.7 µM]	1	21	0	-10	·
COc1ccc(S(=O)(=O)N(C)C[C@H]2Oc3c(NC(=O)Nc4ccc(F)cc4)cccc3C(=O)N([C@@H](C)CO)C[C@H]2C)cc1	39[16.7 µM]	·	35	0	1	·
CC(C)(CO)NCc1ccc(Br)cc1	-2	8	17	43*	·	-26
C[C@@H]1CCCCO[C@H](CN(C)C(=O)Nc2ccccc2)[C@@H](C)CN([C@@H](C)CO)C(=O)c2cc(NS(=O)(=O)c3ccc(Cl)cc3)ccc2O1	-11[16.7 µM]	66*	17	-1	-10	5
COc1ccccc1-c1ccc2c(c1)O[C@H](CN(C)S(=O)(=O)c1ccccc1)[C@H](C)CN([C@H](C)CO)S2(=O)=O	56*[16.7 µM]	4	2	0	-2	-5
CCC(=O)NC(=S)Nc1cccc(Cl)c1N1CCCCC1	73*	·	·	·	-18	9
C=CCn1c(SCC(=O)NCc2ccco2)nc2sc3c(c2c1=O)CCC3	65*	-17	·	·	2	4
C[C@@H]1CNC(=O)c2c(C(=O)N(C)Cc3ccccc3)ncn21	137*	8	-8	0	·	-6
CCNC(=O)C[C@H]1CC[C@H]2[C@H](COc3ccc(NC(=O)c4cscn4)cc3C(=O)N2C)O1	22[16.7 µM]	-18	3	0	2	·
O=S(=O)(CC(CN1CCCCC1)N1CCCCC1)c1ccc2ccccc2c1 (stereo unspecified)	11	31	6	0	15	1
CC(C)CC#Cc1cnc2c(c1)C(=O)N([C@H](C)CO)C[C@@H](C)[C@H](CN(C)C(=O)Cc1cccnc1)O2	-10[16.7 µM]	·	0	0	6	-4
C[C@@H]1CN([C@H](C)CO)C(=O)c2cc(NC(=O)Nc3cccc4ccccc34)ccc2O[C@@H](C)CCCCO[C@@H]1CN(C)S(=O)(=O)c1cccs1	20[16.7 µM]	-5	1	0	1	·
C[C@@H]1CN([C@H](C)CO)S(=O)(=O)c2ccc(-c3cccc(F)c3)cc2O[C@@H]1CN(C)S(=O)(=O)c1ccc(F)cc1	56*[16.7 µM]	·	-9	0	2	0
CCN1CCC(O)(/C=C/c2ccc(C(C)C)cc2)C(C(=O)/C=C/c2ccc(C(C)C)cc2)C1 (stereo unspecified)	-18	64*	56*	-1	·	0
COc1ccc(C2Nc3ccccc3C(=O)N2c2ccc(F)cc2)cc1CSc1ccccn1 (stereo unspecified)	·	136*	-17	0	·	-3
CNC[C@H](CC1CCCCC1)NC[C@H](Cc1ccccc1)NCCC12CC3CC(CC(C3)C1)C2	93*	77*	26	0	·	60*

Bioassay records as filed in PubChem.
